Out of some 60,000 compounds screened, about 60 (0.1%) were called active. The sample holds actives, similar compounds and a random draw of the others, so the mix is not that of the screen.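 The calls were made as follows: active = activation above the screen-wide mean plus 3 SD (cut at about 4.5% in these data, passing the limit was not always enough); inactive = the rest, inconclusive results apart.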
What follows are molecules tested against Sphingosine 1-phosphate receptor 3 (Homo sapiens) (UniProt Q99500) (assay: human S1P3 receptor agonists, primary screen, cell-based, primary and confirmation, NFAT-BLA reporter (AID 373)). Conditions: S1P3 NFAT-BLA reporter cells, agonism, FRET ratio, at 4.5 µM, active compounds read high, relative to 1 µM S1P, basal subtracted.
Method in brief: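 Measure – % activation relative to 1 µM S1P (100%), per plate · System – stable CHO line with human S1P3, Gα16, NFAT-BLA reporter · Timing – cells plated overnight, compound 4 h 37 °C, substrate 2 h RT · Technique – fluorescent BLA substrate, ex 405 nm, em 460/535 nm ratio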

Chain of Sphingosine 1-phosphate receptor 3 (Homo sapiens) (Q99500 whole entry, looked up): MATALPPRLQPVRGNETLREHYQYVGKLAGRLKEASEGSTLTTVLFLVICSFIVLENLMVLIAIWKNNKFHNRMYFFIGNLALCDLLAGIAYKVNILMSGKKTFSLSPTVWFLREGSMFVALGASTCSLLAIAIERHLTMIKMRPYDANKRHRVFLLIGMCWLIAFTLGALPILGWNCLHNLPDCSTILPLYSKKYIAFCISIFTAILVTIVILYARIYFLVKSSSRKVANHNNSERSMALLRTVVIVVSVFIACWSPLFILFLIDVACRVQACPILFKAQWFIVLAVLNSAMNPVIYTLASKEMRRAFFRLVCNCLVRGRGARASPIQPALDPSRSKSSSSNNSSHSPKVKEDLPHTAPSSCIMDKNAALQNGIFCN

activation, inactive:
CCOc1ccc(CNC(=O)C2CC(=O)N(C3CCCC3)C2)cc1OC (configuration not stated) 0.9%
O=C1CCC(Cc2ccccc2)N1 (configuration not stated) 0.3%
CCCCOc1ccc(-c2nnc(-c3ccco3)o2)cc1 -0.5%
COC(=O)N1CN(C(=O)OC)CN(C(=O)OC)C1 -0.2%
COC(=O)CN(c1nc(C)c(Cl)c(OC)n1)S(=O)(=O)c1ccc(C)cc1 -1.1%
O=C(O)c1ccc(NS(=O)(=O)c2cccc3nsnc23)cc1 -0.5%
Cn1c(=O)[nH]c(=O)c2c1nc(Br)n2CCCCSc1nc2ccccc2o1 -1.6%
O=C(NCCN1CCOCC1)c1ccc2c(c1)ncn2C1CCCC1 -0.2%
COc1cccc(OCC(=O)Nc2ccccc2C(N)=O)c1 -1.1%
CCOC(=O)N1CCN(C(=O)c2cc3c(-c4ccc(Cl)cc4)nn(C)c3s2)CC1 -1.5%
Cc1cc(C)c2nc(SCCC#N)nc(C)c2c1 -0.8%
c1cc(-c2nn[nH]n2)ccc1CN1CCCCC1 -0.2%
N#CC(C(N)=O)=C1CCC2(CC1)OCCCCO2 -0.6%
CC(CNC(=O)c1ccc(Br)o1)NC(=O)c1ccc(Br)o1 (configuration not stated) -0.8%
Cc1ccc(OCC(=O)Nc2ccc(-c3nc4ncccc4o3)cc2)cc1 0.4%
O=c1c2ccccc2[nH]c(=S)n1CCN1CCC(=C(c2ccc(F)cc2)c2ccc(F)cc2)CC1 -2.2%
Cc1cc(NC(=O)CCC(=O)N(c2ccccc2)C(C(=O)NC2CCCC2)c2ccncc2)no1 (configuration not stated) -0.2%
O=C(OCCO)c1cc(Cl)c(C(=O)OCCO)cc1Cl -1.2%
Cc1cccc(NC(=O)C2CCN(S(=O)(=O)c3cccc4cccnc34)CC2)c1 -0.2%
CN(C)c1ccnc2sc3c(=O)n(Cc4ccccc4)cnc3c12 -1.9%
CCN1C(=O)/C(=C2\SC(N3CCCCC3)=NC2=O)c2ccccc21 -0.5%
COc1ccc2c(c1OC)C(=O)OC2c1c(O)nc(SC)n(-c2ccccc2)c1=O (configuration not stated) -2.9%
CCc1nnc(NC(=O)c2cccs2)s1 0.7%
COc1ccc(C(=O)N(CCN2CCOCC2)CC(=O)NC2CCCC2)cc1OC 0.6%
CCn1c(=O)cc(O)c2ccccc21 0.7%
CCOC(=O)C1=C(C)N=c2s/c(=C\C(=O)OC)c(=O)n2C1c1ccc(OC)cc1 (configuration not stated) -0.8%
O=C(CCc1ccccc1)Nc1cccc(-c2nnc(-c3ccco3)o2)c1 -0.9%
CCc1cc(=O)oc2cc(C)cc(OC(C)C(=O)O)c12 (configuration not stated) -0.4%
COc1ccc(Cn2nnc3c(=O)[nH]c(C4CCN(C(=O)c5ccccc5Cl)CC4)nc32)cc1 -0.1%
COc1ccc(N2C(=O)C3CCCN3C2c2cccc(OC)c2)cc1 (configuration not stated) -0.5%
Cc1ccc(C(=O)Nc2nnc(-c3cccs3)s2)cc1C -0.6%
COc1ccccc1NC(=O)CN1CCN(S(=O)(=O)c2ccc(Br)cc2)CC1 -0.8%
Cc1ccc(C(C(=O)NCc2ccco2)N(CC2CCCO2)C(=O)Cn2nnc3ccccc32)cc1 (configuration not stated) -0.7%
CC1CCN(Cc2nc3c(c(=O)n(C)c(=O)n3C)n2Cc2cccc3ccccc23)CC1 -0.5%
COC(=O)Cn1c(=NC(=O)CSCC(=O)Nc2cc(C)on2)sc2ccccc21 -0.5%
COC(=O)c1c(-c2ccc(C)cc2)csc1N -0.4%
CCOC(=O)N1CCN(CC(=O)c2ccc3c(c2)CCN3)CC1 0%
CC(C)(C)c1ccc(NC(=O)NCc2ccco2)cc1 -0.2%
CC(=O)CCS(=O)(=O)c1ccc(C)c(C)c1 -3%
COC(=O)c1ccc(CSc2nncn2C)cc1 -1.1%
CCn1cc(C(=O)NCC2CCCO2)c(=O)c2cc(S(=O)(=O)N3CCCCC3)ccc21 (configuration not stated) -0.3%
O=c1oc2c(CN3CCCCC3)c(O)ccc2c2c1CCCCC2 -1%
